In brackets after ≈: the same amount, converted by molar mass.
These compounds were tested on Mycobacterium tuberculosis (assay: Antimycobacterial activity against multidrug-resistant Mycobacterium tuberculosis by agar dilution method).
Format: functional
Method in brief: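 MIC by agar dilution on Middlebrook 7H11 agar supplemented with OADC, following an NCCLS-like procedure, run in duplicate. The MDR-TB clinical isolate was resistant to isoniazid, rifampicin, ethambutol and ofloxacin.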

Compound	MIC [µM]
O=C(O)c1c(=O)c2cc(F)c(N3CCC(n4c(=O)[nH]c5cc(Cl)ccc54)CC3)cc2n2c1sc1ccccc12	5.56 (≈ 3.13 µg/mL)
O=C(O)c1c(=O)c2cc(F)c(N3CCC(N4CCCCC4)CC3)cc2n2c1sc1ccccc12	0.19 (≈ 0.0911 µg/mL)
O=C(O)c1c(=O)c2cc(F)c(N3CCC4(CC3)OCCO4)cc2n2c1sc1ccccc12	0.86 (≈ 0.391 µg/mL)
CC(C)(C)NC(=O)C1c2ccccc2CCN1c1cc2c(cc1F)c(=O)c(C(=O)O)c1sc3ccccc3n12 (centres undefined)	1.43 (≈ 0.777 µg/mL)
O=C(O)c1c(=O)c2cc(F)c(N3CCN(C(=O)C4COc5ccccc5O4)CC3)cc2n2c1sc1ccccc12 (centres undefined)	5.59 (≈ 3.13 µg/mL)
CC(C)(C)OC(=O)NC1C2CN(c3cc4c(cc3F)c(=O)c(C(=O)O)c3sc5ccccc5n34)CC21 (centres undefined)	0.18 (≈ 0.0917 µg/mL)
O=C(O)c1c(=O)c2cc([N+](=O)[O-])c(N3CCC4(CC3)OCCO4)cc2n2c1sc1ccccc12	0.39 (≈ 0.188 µg/mL)
CC(C)(C)OC(=O)NC1C2CN(c3cc4c(cc3[N+](=O)[O-])c(=O)c(C(=O)O)c3sc5ccccc5n34)CC21 (centres undefined)	0.73 (≈ 0.392 µg/mL)
O=C(O)c1c(=O)c2cc(F)c(N3CCN(Cc4ccc5c(c4)OCO5)CC3)cc2n2c1sc1ccccc12	5.89 (≈ 3.13 µg/mL)
O=C(O)c1c(=O)c2cc(F)c(N3CCN(C(c4ccccc4)c4ccc(Cl)cc4)CC3)cc2n2c1sc1ccccc12 (centres undefined)	0.65 (≈ 0.389 µg/mL)
CC(C)(C)NC(=O)C1c2ccccc2CCN1c1cc2c(cc1[N+](=O)[O-])c(=O)c(C(=O)O)c1sc3ccccc3n12 (centres undefined)	5.49 (≈ 3.13 µg/mL)
O=C(O)c1c(=O)c2cc([N+](=O)[O-])c(N3CCC(O)(c4ccc(Cl)cc4)CC3)cc2n2c1sc1ccccc12	2.84 (≈ 1.56 µg/mL)
O=C(O)c1c(=O)c2cc(F)c(N3CCSCC3)cc2n2c1sc1ccccc12	7.55 (≈ 3.13 µg/mL)
CCN(CC)C(=O)C1CCCN(c2cc3c(cc2F)c(=O)c(C(=O)O)c2sc4ccccc4n23)C1 (centres undefined)	0.08 (≈ 0.0396 µg/mL)
Cc1onc(-c2c(F)cccc2F)c1C(=O)N1CCN(c2cc3c(cc2F)c(=O)c(C(=O)O)c2sc4ccccc4n23)CC1	5.06 (≈ 3.13 µg/mL)
O=C(O)c1cn2c(n1)CN(c1cc3c(cc1F)c(=O)c(C(=O)O)c1sc4ccccc4n13)CC2	0.39 (≈ 0.187 µg/mL)
COc1cc2c(cc1OC)CN(c1cc3c(cc1[N+](=O)[O-])c(=O)c(C(=O)O)c1sc4ccccc4n13)CC2	2.93 (≈ 1.56 µg/mL)
CCN(CC)C(=O)C1CCCN(c2cc3c(cc2[N+](=O)[O-])c(=O)c(C(=O)O)c2sc4ccccc4n23)C1 (centres undefined)	0.75 (≈ 0.392 µg/mL)
O=C(O)c1cn2c(n1)CN(c1cc3c(cc1[N+](=O)[O-])c(=O)c(C(=O)O)c1sc4ccccc4n13)CC2	0.77 (≈ 0.389 µg/mL)
O=C(O)c1c(=O)c2cc(F)c(N3CCC(O)(c4ccc(Cl)cc4)CC3)cc2n2c1sc1ccccc12	0.36 (≈ 0.188 µg/mL)
O=C(O)c1c(=O)c2cc([N+](=O)[O-])c(N3CCC(N4CCCCC4)CC3)cc2n2c1sc1ccccc12	1.54 (≈ 0.78 µg/mL)
COc1cc2c(cc1OC)CN(c1cc3c(cc1F)c(=O)c(C(=O)O)c1sc4ccccc4n13)CC2	3.09 (≈ 1.56 µg/mL)
COc1c(N2CCNC(C)C2)c(F)cc2c(=O)c(C(=O)O)cn(C3CC3)c12 (centres undefined) [GATIFLOXACIN]	8.34 (≈ 3.13 µg/mL)
NNC(=O)c1ccncc1 [ISONIAZID]	45.6 (≈ 6.25 µg/mL)

From ChEMBL document CHEMBL1142419, “Antimycobacterial activities of novel 2-(sub)-3-fluoro/nitro-5,12-dihydro-5-oxobenzothiazolo[3,2-a]quinoline-6-carboxylic acid” (Bioorg Med Chem, 2008)
